Measured values from different studies.
Protocols differ between the studies behind these lines.
Short transient receptor potential channel 5: Short transient receptor potential channel 5 (Mus musculus, UniProt Q9QX29)
Htr2a: 5-hydroxytryptamine receptor 2A (Htr2a, Mus musculus, UniProt P35363)

SMILES | target | test | test system | setting | quantity | result
COc1cc2c(cc1OC)CN(CCc1ccc(NC(=O)c3cccc4c(=O)c5cccc(OC)c5[nH]c34)cc1)CC2 | Beta-3 adrenergic receptor (ADRB3, Homo sapiens, UniProt P13945) | cell-free assay |  |  | Ki | > 10 µM
CNCCCN1c2ccccc2CCc2ccccc21 | Short transient receptor potential channel 5 | ion current, inhibitor, patch clamp |  |  | IC50 | 10.3 µM
COc1cc(CCN)c(OC)cc1C#N | Htr2a | G protein activation, agonist, BRET |  |  | EC50 | 0.32 µM
CN(C)CCCN1c2ccccc2CCc2ccccc21 | Short transient receptor potential channel 5 | ion current, inhibitor, patch clamp |  |  | IC50 | 11.7 µM
CN1CC[C@@]2(C)c3cc(OC(=O)Nc4ccccc4)ccc3N(C)[C@@H]12 | Aldehyde dehydrogenase, mitochondrial (ALDH2, Homo sapiens, UniProt P05091) | enzyme activity, inhibitor, fluorescence |  |  | IC50 | < 10 µM
Cc1ccc(OCC(=O)N[C@@H](Cc2c[nH]c3ccccc23)C(=O)OC(C)C)cc1 | Cytochrome P450 3A4 (CYP3A4, Homo sapiens, UniProt P08684) | enzyme activity, inhibitor | human, liver microsomes | 30 min, midazolam probe | IC50 | > 50 µM
COc1cc(CCNC(C)c2ccccc2O)c(OC)cc1Br (centres unmarked) | Htr2a | G protein activation, agonist, BRET |  |  | EC50 | 0.00094 µM
CC(=O)c1c(C)c2cnc(Nc3ccc(C4CCN(CCS(C)(=O)=O)CC4)cn3)nc2n(C2CCCC2)c1=O | Cytochrome P450 1A2 (CYP1A2, Homo sapiens, UniProt P05177) | enzyme activity, inhibitor | human, liver microsomes |  | IC50 | > 10 µM
